Key:
[1] = target: Tyrosine-protein kinase JAK1 (Homo sapiens, UniProt P23458); assay: Inhibition of cytoplasmic recombinant human GST-tagged JAK1 (886 to 1154 residues) expressed in insect cells using FITC-C6-KKHTDDGYMPMSPGVA-NH as substrate after 10 mins by caliper assay
How it was run: (§1)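 Biochemical kinase inhibition IC50 measured at 5 mM ATP. Values are the geometric mean of at least two independent experiments.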

A549 = assay: Antiproliferative activity against human A549 cells after 48 hrs by Alamar Blue based assay; assay type: functional; settings: A549, 48 h
How it was run: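 Antiproliferation assay in A549 cells, reported as GI50.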

[2] = target: Non-receptor tyrosine-protein kinase TYK2 (Homo sapiens, UniProt P29597); assay: Inhibition of recombinant human N-terminal GST-tagged TYK2 (871 to 1187 residues) expressed in baculovirus expression system using 5FAM-GEEPLYWSFPAKKK-NH2 as substrate after 10 mins by caliper assay; how it was run: as §1
[3] = target: T1, Serine/threonine-protein kinase D1 (Homo sapiens) (UniProt Q15139); assay: Inhibition of recombinant human full length GST-tagged PRKD1 expressed in baculovirus at 1 uM
T1 sequence (whole entry): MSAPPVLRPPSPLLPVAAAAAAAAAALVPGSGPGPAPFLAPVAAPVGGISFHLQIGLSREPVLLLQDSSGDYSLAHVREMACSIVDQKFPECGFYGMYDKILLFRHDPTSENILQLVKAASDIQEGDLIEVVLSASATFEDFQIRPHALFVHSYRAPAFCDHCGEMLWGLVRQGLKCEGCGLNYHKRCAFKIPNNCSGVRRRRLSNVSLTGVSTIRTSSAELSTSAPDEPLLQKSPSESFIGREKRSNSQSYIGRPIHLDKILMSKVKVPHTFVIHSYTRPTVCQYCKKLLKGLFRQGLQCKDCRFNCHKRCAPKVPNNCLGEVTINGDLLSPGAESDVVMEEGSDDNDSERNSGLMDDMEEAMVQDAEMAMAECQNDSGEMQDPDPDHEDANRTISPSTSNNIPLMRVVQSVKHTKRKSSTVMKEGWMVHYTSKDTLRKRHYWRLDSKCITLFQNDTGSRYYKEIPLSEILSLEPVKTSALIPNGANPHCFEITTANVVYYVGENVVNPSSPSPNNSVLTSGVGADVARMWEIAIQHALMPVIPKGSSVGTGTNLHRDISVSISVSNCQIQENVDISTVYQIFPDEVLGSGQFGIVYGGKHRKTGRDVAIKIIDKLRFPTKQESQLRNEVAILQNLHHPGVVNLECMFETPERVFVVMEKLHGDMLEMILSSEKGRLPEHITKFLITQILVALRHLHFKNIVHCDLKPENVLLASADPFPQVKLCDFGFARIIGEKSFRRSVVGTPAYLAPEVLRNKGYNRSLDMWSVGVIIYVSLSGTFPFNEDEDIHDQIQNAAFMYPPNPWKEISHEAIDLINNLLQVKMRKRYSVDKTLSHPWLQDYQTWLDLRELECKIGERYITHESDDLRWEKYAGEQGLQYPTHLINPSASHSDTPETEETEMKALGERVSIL
How it was run: (§2)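 Kinase panel of 386 kinases, each screened at a single concentration of 1 μM.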

[4] = target: T2, NUAK family SNF1-like kinase 1 (Homo sapiens) (UniProt O60285); assay: Inhibition of recombinant human full length His-tagged NUAK1 expressed in baculovirus at 1 uM; how it was run: as §2
T2 sequence (whole entry): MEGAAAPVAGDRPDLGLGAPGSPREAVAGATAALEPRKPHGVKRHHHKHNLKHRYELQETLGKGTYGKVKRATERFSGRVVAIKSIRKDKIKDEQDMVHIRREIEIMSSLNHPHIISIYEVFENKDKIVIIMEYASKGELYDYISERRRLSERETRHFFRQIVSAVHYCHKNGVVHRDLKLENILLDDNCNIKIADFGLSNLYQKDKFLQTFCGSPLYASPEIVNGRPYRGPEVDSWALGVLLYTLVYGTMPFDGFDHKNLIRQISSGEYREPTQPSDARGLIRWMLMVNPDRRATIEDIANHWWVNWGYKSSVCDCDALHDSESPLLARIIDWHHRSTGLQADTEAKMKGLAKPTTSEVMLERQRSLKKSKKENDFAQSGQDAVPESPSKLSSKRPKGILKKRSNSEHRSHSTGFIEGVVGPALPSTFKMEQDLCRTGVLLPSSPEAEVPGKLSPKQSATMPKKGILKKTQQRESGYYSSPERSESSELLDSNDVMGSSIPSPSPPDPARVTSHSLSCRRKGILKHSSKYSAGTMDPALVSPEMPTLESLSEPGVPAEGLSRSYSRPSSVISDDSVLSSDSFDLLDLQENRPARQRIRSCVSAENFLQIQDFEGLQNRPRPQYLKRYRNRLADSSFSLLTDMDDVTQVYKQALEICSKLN

[5] = Half life in CD1 mouse at 3 mg/kg, iv by LC/MS/MS analysis; assay type: ADME, organism-based; settings: in vivo
How it was run: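 Mouse pharmacokinetics after a single iv dose of 3 mg/kg in 10% HPbCD + 5% dextrose in WFI at pH 4. Plasma clearance, half-life and steady-state volume of distribution were derived.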

[6] = Oral bioavailability in CD1 mouse at 10 mg/kg administered via gavage by LC/MS/MS analysis; assay type: ADME, organism-based; settings: in vivo
How it was run: (§3)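 Mouse pharmacokinetics after oral dosing at 10 or 50 mg/kg. The 10 mg/kg dose was given in 10% HPbCD + 5% dextrose in WFI at pH 4. The 50 mg/kg dose was given in 5% SBECD in WFI at pH 2. Plasma exposure (AUC), half-life and oral bioavailability were derived.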

[7] = Half life in CD1 mouse at 50 mg/kg, po administered via gavage by LC/MS/MS analysis; assay type: ADME, organism-based; settings: in vivo; how it was run: as §3
Mus musculus = assay: Time above EC50 for inhibition of JAK1 in CD1 mouse at 50 mg/kg, po administered via gavage; settings: in vivo

Sequence of Tyrosine-protein kinase JAK1 (P23458 whole entry, the tested form may be a part): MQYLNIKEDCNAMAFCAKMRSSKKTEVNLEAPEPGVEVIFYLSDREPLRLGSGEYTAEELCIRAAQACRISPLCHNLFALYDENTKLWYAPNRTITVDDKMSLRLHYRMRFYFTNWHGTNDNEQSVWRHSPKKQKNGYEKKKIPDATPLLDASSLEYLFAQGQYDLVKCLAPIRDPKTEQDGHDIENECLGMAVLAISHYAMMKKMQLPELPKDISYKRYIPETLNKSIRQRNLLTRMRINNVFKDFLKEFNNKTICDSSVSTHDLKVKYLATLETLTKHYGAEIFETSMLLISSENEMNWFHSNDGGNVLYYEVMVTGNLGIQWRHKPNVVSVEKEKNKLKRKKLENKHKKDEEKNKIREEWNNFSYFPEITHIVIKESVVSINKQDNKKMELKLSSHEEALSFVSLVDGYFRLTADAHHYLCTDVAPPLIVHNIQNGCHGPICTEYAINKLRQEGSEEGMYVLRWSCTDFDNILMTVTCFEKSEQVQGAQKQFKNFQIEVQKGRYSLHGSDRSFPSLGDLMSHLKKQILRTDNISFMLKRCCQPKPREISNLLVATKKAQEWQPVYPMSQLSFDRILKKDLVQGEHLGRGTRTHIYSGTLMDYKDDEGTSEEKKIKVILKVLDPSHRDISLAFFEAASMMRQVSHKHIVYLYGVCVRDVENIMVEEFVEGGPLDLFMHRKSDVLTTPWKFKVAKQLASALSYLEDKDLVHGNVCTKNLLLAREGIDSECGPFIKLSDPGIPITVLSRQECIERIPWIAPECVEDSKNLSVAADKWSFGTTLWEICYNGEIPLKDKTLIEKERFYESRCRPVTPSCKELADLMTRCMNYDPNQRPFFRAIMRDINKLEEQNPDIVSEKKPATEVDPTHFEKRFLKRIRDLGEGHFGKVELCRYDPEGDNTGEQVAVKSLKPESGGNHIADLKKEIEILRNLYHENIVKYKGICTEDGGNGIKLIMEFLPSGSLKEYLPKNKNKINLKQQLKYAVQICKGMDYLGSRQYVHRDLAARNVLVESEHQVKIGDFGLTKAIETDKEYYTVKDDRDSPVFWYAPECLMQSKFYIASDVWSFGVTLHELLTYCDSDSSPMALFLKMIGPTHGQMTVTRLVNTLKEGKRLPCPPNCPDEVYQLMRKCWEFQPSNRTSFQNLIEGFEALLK
Sequence of Non-receptor tyrosine-protein kinase TYK2 (P29597 whole entry, the tested form may be a part): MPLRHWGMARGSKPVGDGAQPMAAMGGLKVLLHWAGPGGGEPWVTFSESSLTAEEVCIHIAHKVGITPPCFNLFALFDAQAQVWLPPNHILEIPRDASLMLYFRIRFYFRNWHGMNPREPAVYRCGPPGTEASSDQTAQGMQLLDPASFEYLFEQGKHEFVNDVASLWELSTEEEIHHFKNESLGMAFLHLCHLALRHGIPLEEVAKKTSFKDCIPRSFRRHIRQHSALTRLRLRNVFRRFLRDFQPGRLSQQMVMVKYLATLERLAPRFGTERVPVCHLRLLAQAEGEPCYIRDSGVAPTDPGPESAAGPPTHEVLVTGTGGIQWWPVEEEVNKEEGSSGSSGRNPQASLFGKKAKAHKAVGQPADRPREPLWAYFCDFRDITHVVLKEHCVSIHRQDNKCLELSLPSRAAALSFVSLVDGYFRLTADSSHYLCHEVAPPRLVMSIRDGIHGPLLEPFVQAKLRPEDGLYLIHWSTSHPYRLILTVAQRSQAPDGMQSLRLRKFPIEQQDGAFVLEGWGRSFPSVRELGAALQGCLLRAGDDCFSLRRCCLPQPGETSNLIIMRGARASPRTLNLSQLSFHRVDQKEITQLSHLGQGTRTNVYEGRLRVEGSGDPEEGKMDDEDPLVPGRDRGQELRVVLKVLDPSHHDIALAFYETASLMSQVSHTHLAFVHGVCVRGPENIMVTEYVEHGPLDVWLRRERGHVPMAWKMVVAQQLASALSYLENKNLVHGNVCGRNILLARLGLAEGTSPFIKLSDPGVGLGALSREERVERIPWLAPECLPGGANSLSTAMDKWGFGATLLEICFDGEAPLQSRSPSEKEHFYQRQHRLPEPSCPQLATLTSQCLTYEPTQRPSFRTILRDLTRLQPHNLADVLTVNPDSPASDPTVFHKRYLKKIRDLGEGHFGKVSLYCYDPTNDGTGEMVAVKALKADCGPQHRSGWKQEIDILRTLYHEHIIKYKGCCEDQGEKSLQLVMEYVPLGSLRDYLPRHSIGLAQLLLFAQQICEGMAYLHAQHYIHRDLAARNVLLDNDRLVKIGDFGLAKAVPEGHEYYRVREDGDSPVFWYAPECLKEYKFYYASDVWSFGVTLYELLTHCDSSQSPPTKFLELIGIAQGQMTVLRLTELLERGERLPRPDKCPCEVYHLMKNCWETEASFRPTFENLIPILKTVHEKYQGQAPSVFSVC

- IC50 [1]: 0.034 µM
- GI50 (A549): > 10 µM
- IC50 [2]: > 30 µM
- inhibition [3]: 73%
- inhibition [4]: 71%
- half-life [5]: 2.4 h
- bioavailability [6]: 30%
- half-life [7]: 5.3 h
- Time (Mus musculus): 12 h
SMILES: CC[C@@H](C)Nc1nc(Nc2cc(N3C[C@@H]4C[C@H]3CN4C)cnc2F)ncc1C
